Assay results: ChEMBL document CHEMBL1240306, “Allosteric inhibitors of Bcr-abl-dependent cell proliferation” (Nat Chem Biol, 2006)

Experiments:
[1] = Cytotoxic activity against mouse 32D cells transfected with p210 Bcr-abl; type: cell-based
[2] = Antiproliferative activity against mouse 32D cells transfected with p210 cells expressing Bcr-abl assessed as proliferation after 48 hrs by MTT assay; type: cell-based
[3] = Antiproliferative activity against mouse 32D Bcr-abl negative cells assessed as proliferation after 48 hrs by MTT assay
[4] = system: HL-60; test: Antiproliferative activity against human HL60 Bcr-abl negative cells assessed as cell viability after 48 hrs by MTT assay; type: functional, cell-based; details: HL-60, 48 h
In short: (§1)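 Cells seeded at 0.3–0.6 × 10^6/ml in duplicate or triplicate with increasing compound (0.005–10 μM), 37 °C, 5% CO2, 48 h. Viability by MTT dye reduction, expressed as % growth of DMSO-treated cells; IC50 from dose-response curves. Ba/F3 lines carry geneticin selection (1 mg/ml) in RPMI-1640/10% FBS; parental Ba/F3 kept with 10 U/ml murine IL-3.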

[5] = system: K562; test: Antiproliferative activity against human K562 expressing Bcr-abl assessed as proliferation after 48 hrs by MTT assay; type: functional, cell-based; details: K562, 48 h; in short: as §1
[6] = system: Jurkat; test: Antiproliferative activity against human Jurkat Bcr-abl negative cells assessed as proliferation after 48 hrs by MTT assay; type: functional, cell-based; in short: as §1
[7] = Antiproliferative activity against human M07e Bcr-abl negative cells expressing stem cell factor assessed as proliferation after 48 hrs by MTT assay; type: functional, cell-based; details: M-07e
In short: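 Human megakaryoblastic Mo7e cells grown in RPMI-1640, 20% FBS, with either 5 ng/ml human GM-CSF or 200 ng/ml stem cell factor (c-kit-driven growth). Compound up to 10 μM, 48 h at 37 °C; viability read by MTT reduction relative to DMSO-treated cells.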

[8] = Antiproliferative activity against mouse BA/F3 Bcr-abl negative cells expressing FIt3-ITD kinase assessed as proliferation after 48 hrs by MTT assay; type: functional, cell-based; details: BaF3, 48 h; in short: as §1
[9] = Antiproliferative activity against mouse BA/F3 Bcr-abl negative cells expressing Tel-PDGFRbeta kinase assessed as proliferation after 48 hrs by MTT assay; type: functional, cell-based; details: BaF3, 48 h; in short: as §1
[10] = Antiproliferative activity against mouse BA/F3 Bcr-abl negative cells expressing TPR-MET kinase assessed as proliferation after 48 hrs by MTT assay; type: functional, cell-based; details: BaF3, 48 h; in short: as §1
[11] = Antiproliferation activity against mouse BA/F3 cells expressing Bcr-abl A334l mutant assessed as cell viability after 48 hrs by MTT assay; type: functional, cell-based; details: BaF3, 48 h, in the assay text read “A344L” for “A334l”; in short: as §1
[12] = Antiproliferation activity against mouse BA/F3 cells expressing Bcr-abl A337N mutant assessed as cell viability after 48 hrs by MTT assay; type: functional, cell-based; details: BaF3, 48 h; in short: as §1
[13] = Antiproliferation activity against mouse BA/F3 cells expressing Bcr-abl assessed as cell viability after 48 hrs by MTT assay; type: functional, cell-based; details: BaF3, 48 h; in short: as §1
[14] = biological target: Mitogen-activated protein kinase 12 (Homo sapiens) (UniProt P53778); test: Inhibition of human SAPK3 activity at 10 uM by radiometric assay
[15] = biological target: BDNF/NT-3 growth factors receptor (Homo sapiens) (UniProt Q16620); test: Inhibition of human TrkB activity at 10 uM by radiometric assay
[16] = biological target: Angiopoietin-1 receptor (Homo sapiens) (UniProt Q02763); test: Inhibition of human Tie2 activity at 10 uM by radiometric assay
[17] = biological target: Platelet-derived growth factor receptor beta (Homo sapiens) (UniProt P09619); test: Inhibition of human PDGFR-beta activity at 10 uM by radiometric assay
[18] = biological target: Ribosomal protein S6 kinase alpha-1 (Homo sapiens) (UniProt Q15418); test: Inhibition of human Rsk1 activity at 10 uM by radiometric assay
[19] = biological target: Serine/threonine-protein kinase D2 (Homo sapiens) (UniProt Q9BZL6); test: Inhibition of human PKD2 activity at 10 uM by radiometric assay
[20] = biological target: Protein kinase C alpha type (Homo sapiens) (UniProt P17252); test: Inhibition of human PKCalpha activity at 10 uM by radiometric assay
[21] = biological target: RAC-alpha serine/threonine-protein kinase (Homo sapiens) (UniProt P31749); test: Inhibition of human PKBalpha activity at 10 uM by radiometric assay
[22] = biological target: Serine/threonine-protein kinase Nek2 (Homo sapiens) (UniProt P51955); test: Inhibition of human NEK2 activity at 10 uM by radiometric assay
[23] = biological target: MAP kinase-activated protein kinase 2 (Homo sapiens) (UniProt P49137); test: Inhibition of human MAPKAP-K2 activity at 10 uM by radiometric assay
[24] = biological target: Mitogen-activated protein kinase 9 (Homo sapiens) (UniProt P45984); test: Inhibition of human JNK2alpha2 activity at 10 uM by radiometric assay
[25] = biological target: RAF proto-oncogene serine/threonine-protein kinase (Homo sapiens) (UniProt P04049); test: Inhibition of human c-RAF activity at 10 uM by radiometric assay
[26] = biological target: Serine/threonine-protein kinase Chk2 (Homo sapiens) (UniProt O96017); test: Inhibition of human CHK2 activity at 10 uM by radiometric assay
[27] = biological target: Mast/stem cell growth factor receptor Kit (Homo sapiens) (UniProt P10721); test: Inhibition of human c-kit activity at 10 uM by radiometric assay
[28] = biological target: Vascular endothelial growth factor receptor 2 (Homo sapiens) (UniProt P35968); test: Inhibition of human KDR activity at 10 uM by radiometric assay
[29] = biological target: Insulin receptor (Homo sapiens) (UniProt P06213); test: Inhibition of human IR activity at 10 uM by radiometric assay
[30] = biological target: Insulin-like growth factor 1 receptor (Homo sapiens) (UniProt P08069); test: Inhibition of human IGF-1R activity at 10 uM by radiometric assay
[31] = biological target: Vascular endothelial growth factor receptor 3 (Homo sapiens) (UniProt P35916); test: Inhibition of human Flt-4 activity at 10 uM by radiometric assay
[32] = biological target: Tyrosine-protein kinase ZAP-70 (Homo sapiens) (UniProt P43403); test: Inhibition of human ZAP-70 activity at 10 uM by radiometric assay
[33] = biological target: Tyrosine-protein kinase Fes/Fps (Homo sapiens) (UniProt P07332); test: Inhibition of human Fes activity at 10 uM by radiometric assay
[34] = biological target: Tyrosine-protein kinase CSK (Homo sapiens) (UniProt P41240); test: Inhibition of human CSK activity at 10 uM by radiometric assay
[35] = biological target: Cytoplasmic tyrosine-protein kinase BMX (Homo sapiens) (UniProt P51813); test: Inhibition of human Bmx activity at 10 uM by radiometric assay
[36] = biological target: 5'-AMP-activated protein kinase catalytic subunit alpha-2 (Rattus norvegicus) (UniProt Q09137); details: 10 uM
[37] = biological target: cAMP-dependent protein kinase catalytic subunit beta (Homo sapiens) (UniProt P22694); details: 10 uM
[38] = biological target: Platelet-derived growth factor receptor alpha (Homo sapiens) (UniProt P16234); details: 10 uM
Platelet-derived growth factor receptor alpha (Homo sapiens), sequence (P16234 whole entry): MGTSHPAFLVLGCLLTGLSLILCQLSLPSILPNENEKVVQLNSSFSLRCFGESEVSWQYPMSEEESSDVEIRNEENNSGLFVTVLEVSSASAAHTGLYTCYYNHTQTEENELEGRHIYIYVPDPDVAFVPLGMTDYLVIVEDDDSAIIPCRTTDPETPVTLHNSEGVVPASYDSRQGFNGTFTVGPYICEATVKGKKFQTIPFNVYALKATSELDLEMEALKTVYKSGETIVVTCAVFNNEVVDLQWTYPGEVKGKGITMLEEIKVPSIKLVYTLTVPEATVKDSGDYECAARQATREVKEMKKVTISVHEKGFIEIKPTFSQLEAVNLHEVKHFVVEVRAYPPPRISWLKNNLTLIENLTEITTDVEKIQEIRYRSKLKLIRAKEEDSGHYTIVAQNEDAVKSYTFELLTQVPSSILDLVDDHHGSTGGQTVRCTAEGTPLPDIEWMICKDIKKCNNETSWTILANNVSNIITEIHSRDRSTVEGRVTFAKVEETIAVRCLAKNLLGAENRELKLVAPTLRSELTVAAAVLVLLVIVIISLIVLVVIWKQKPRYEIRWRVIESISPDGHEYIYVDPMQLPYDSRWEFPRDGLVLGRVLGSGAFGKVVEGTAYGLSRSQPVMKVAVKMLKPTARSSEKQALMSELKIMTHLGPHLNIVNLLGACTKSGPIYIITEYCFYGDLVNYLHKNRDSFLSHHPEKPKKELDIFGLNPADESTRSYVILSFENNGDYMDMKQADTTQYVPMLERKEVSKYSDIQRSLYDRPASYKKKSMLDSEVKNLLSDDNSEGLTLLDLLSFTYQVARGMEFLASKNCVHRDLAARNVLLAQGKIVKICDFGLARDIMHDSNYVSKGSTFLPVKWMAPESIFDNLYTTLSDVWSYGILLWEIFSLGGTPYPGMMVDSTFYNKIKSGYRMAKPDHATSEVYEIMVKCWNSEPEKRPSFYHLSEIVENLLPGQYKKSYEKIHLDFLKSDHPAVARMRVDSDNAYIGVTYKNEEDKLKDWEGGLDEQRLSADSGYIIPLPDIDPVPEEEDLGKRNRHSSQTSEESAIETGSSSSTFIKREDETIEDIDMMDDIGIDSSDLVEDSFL

Tyrosine-protein kinase CSK (Homo sapiens), sequence (P41240 2-450 limits assumed): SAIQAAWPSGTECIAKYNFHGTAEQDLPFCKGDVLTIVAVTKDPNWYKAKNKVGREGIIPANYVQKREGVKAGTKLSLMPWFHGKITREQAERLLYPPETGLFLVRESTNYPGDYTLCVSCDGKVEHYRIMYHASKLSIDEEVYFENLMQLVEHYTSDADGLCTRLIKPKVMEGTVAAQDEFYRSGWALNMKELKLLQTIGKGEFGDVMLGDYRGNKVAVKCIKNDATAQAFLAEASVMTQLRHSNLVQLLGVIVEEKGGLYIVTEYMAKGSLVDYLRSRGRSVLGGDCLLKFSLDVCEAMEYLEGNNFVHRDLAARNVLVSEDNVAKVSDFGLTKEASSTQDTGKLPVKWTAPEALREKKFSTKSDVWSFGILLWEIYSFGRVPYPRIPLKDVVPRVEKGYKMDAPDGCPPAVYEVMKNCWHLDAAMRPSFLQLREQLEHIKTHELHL
Mitogen-activated protein kinase 12 (Homo sapiens), sequence (P53778 whole entry): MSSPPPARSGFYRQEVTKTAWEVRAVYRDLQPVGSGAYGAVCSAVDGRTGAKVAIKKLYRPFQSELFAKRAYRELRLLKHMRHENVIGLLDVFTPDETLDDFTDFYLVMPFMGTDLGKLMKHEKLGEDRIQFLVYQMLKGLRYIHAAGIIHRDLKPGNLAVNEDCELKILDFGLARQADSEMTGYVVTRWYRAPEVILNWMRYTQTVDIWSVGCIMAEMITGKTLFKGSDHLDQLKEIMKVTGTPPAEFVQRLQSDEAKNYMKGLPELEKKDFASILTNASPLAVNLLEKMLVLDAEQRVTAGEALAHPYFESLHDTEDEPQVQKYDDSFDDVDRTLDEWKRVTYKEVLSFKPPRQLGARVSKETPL
MAP kinase-activated protein kinase 2 (Homo sapiens), sequence (P49137 whole entry, looked up): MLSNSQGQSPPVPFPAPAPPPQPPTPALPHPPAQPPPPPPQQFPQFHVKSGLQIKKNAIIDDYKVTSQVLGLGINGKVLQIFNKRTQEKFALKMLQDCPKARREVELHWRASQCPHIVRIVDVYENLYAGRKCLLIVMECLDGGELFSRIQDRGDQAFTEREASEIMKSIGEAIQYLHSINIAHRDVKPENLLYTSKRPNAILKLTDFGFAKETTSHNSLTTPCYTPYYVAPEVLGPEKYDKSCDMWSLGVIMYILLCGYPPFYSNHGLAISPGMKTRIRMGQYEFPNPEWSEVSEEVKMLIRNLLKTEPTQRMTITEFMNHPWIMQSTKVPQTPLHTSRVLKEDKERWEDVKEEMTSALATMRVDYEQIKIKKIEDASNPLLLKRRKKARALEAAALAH
Insulin-like growth factor 1 receptor (Homo sapiens), sequence (P08069 31-736 limits assumed): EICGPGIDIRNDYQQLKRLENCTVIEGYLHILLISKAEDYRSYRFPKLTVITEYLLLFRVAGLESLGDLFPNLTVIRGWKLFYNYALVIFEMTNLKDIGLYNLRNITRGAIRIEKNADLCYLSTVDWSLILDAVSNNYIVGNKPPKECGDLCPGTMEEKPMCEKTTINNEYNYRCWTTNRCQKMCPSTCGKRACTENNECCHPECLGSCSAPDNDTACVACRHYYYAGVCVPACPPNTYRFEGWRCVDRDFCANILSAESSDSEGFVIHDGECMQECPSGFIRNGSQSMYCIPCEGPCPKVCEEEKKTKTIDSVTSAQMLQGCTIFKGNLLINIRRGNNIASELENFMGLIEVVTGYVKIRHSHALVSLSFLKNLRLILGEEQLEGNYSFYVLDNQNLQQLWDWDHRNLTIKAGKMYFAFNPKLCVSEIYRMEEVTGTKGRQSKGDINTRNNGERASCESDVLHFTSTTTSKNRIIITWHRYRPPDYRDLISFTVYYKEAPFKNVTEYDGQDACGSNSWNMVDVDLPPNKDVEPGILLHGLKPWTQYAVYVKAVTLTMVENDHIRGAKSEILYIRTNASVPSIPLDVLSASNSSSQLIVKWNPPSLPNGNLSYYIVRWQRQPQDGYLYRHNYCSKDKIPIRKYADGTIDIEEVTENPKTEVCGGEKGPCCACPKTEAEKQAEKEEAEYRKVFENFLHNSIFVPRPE
Insulin-like growth factor 1 receptor (Homo sapiens), sequence (P08069 741-1367 limits assumed): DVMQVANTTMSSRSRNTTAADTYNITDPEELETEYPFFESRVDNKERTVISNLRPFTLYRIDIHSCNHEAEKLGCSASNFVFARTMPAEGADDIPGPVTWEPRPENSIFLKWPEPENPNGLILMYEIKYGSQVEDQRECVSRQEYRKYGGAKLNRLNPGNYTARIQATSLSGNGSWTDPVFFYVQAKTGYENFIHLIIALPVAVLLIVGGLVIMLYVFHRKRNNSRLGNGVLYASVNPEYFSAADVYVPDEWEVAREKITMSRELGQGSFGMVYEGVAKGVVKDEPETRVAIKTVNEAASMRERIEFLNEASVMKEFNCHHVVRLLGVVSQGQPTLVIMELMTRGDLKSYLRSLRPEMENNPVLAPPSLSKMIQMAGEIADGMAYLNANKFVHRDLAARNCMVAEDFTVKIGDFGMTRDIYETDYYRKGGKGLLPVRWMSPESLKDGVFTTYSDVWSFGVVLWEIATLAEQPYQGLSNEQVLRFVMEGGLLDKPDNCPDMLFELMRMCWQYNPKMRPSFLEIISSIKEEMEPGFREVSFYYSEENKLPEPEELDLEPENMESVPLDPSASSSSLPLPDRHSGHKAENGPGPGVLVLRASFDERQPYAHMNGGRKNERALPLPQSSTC
Vascular endothelial growth factor receptor 3 (Homo sapiens), sequence (P35916 whole entry): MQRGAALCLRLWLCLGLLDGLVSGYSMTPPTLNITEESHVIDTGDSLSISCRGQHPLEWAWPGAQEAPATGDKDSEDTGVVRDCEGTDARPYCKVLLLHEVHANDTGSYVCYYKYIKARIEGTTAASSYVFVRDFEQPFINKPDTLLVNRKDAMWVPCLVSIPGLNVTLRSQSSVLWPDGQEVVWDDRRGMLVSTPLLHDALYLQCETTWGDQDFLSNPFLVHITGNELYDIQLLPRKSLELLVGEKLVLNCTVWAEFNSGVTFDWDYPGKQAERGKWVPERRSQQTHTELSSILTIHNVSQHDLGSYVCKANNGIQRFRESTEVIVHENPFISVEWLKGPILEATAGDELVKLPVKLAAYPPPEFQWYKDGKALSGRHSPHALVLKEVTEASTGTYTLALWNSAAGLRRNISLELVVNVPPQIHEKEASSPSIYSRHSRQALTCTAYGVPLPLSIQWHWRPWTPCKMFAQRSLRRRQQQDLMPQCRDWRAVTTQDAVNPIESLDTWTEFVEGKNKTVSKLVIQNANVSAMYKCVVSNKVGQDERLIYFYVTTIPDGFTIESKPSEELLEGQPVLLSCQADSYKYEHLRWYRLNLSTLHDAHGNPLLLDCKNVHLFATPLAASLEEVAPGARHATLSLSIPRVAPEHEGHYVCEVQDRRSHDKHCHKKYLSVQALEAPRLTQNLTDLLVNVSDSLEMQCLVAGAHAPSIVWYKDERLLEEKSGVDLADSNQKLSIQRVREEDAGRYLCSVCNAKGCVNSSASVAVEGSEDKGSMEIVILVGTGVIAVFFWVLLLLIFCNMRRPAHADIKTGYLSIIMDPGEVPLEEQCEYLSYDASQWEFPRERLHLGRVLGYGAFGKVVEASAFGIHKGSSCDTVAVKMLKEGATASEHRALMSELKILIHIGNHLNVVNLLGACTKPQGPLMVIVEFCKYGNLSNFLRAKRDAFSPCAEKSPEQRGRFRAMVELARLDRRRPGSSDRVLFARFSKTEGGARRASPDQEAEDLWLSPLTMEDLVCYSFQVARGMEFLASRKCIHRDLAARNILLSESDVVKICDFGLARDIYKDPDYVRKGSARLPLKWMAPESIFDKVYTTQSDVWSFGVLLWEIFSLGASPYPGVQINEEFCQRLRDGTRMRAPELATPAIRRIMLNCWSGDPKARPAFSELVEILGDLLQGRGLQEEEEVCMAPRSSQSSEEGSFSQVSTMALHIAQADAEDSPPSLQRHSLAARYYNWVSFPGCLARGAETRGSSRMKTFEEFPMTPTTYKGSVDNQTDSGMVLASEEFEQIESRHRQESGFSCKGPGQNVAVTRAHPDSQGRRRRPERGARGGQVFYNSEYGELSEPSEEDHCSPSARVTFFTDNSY

SMILES | IC50 [1] | IC50 [2] | IC50 [3] | IC50 [4] | IC50 [5] | IC50 [6] | IC50 [7] | IC50 [8] | IC50 [9] | IC50 [10] | IC50 [11] | IC50 [12] | IC50 [13] | inhibition [14] | inhibition [15] | inhibition [16] | inhibition [17] | inhibition [18] | inhibition [19] | inhibition [20] | other results
NC(=O)c1cccc(-c2cc(Nc3ccc(OC(F)(F)F)cc3)ncn2)c1 | 138 nM | 187 nM | > 10000 nM | > 10000 nM | 273 nM | > 10000 nM | > 10000 nM | > 10000 nM | > 10000 nM | > 10000 nM | 2370 nM | > 10000 nM | 138 nM | 0% | 4% | 2% | 18% | 0% | 55% | 0% | inhibition [21]: 7%; inhibition [22]: 3%; inhibition [23]: 0%; inhibition [24]: 14%; inhibition [25]: 0%; inhibition [26]: 0%; inhibition [27]: 39%; inhibition [28]: 23%; inhibition [29]: 26%; inhibition [30]: 28%; inhibition [31]: 30%; inhibition [32]: 0%; inhibition [33]: 7%; inhibition [34]: 0%; inhibition [35]: 7%; inhibition [36]: 0%; inhibition [37]: 0%; inhibition [38]: 0%
Cc1ccc(NC(=O)c2ccc(CN3CCN(C)CC3)cc2)cc1Nc1nccc(-c2cccnc2)n1 [IMATINIB] | 190 nM | 112 nM | > 10000 nM | > 10000 nM | 109 nM | > 10000 nM | 257 nM | > 10000 nM | 27 nM | > 10000 nM | 962 nM | 339 nM | 190 nM | 7% | 34% | 66% | 43% | 58% | 11% | 17% | inhibition [21]: 46%; inhibition [22]: 7%; inhibition [23]: 19%; inhibition [24]: 10%; inhibition [25]: 89%; inhibition [26]: 17%; inhibition [27]: 88%; inhibition [28]: 22%; inhibition [29]: 2%; inhibition [30]: 17%; inhibition [31]: 79%; inhibition [32]: 29%; inhibition [33]: 62%; inhibition [34]: 2%; inhibition [35]: 27%; inhibition [36]: 1%; inhibition [37]: 1%; inhibition [38]: 89%
